According to publication PMC3334839 (The Journal of Neuroscience, 2012):
Changes are numbered by the printed parent chain.

Legend:
[1] = target: T1, rat α2 GlyR (Rattus norvegicus, UniProt P22771); assay: Whole-cell patch-clamp of IGly in HEK-293 cells expressing α2 GlyRs; format: cell-based; conditions: 10 μM AEA, 5 min sustained, EC2 Gly (20 μM), wild-type α2
T1 sequence (P22771 28-452): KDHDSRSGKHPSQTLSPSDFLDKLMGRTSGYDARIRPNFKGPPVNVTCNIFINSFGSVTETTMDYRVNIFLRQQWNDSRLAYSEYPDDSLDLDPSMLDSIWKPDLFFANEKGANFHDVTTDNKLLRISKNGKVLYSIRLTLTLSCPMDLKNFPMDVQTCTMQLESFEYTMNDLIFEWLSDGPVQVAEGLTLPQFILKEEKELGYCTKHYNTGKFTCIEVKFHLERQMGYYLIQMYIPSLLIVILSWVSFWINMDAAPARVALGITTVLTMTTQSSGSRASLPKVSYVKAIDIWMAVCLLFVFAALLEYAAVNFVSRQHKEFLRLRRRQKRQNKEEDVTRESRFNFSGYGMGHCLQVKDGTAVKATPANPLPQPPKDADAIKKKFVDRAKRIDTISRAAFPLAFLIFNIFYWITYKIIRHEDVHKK

[2] = target: T2, S307A mutant rat α3 GlyR (Rattus norvegicus, UniProt P24524, S329A); assay: Whole-cell patch-clamp of IGly in HEK-293 cells expressing S307A mutant α3 GlyRs; format: cell-based; conditions: 10 μM AEA, 5 min sustained, EC2 Gly (100 μM)
T2 sequence (P24524 34-464 S329A): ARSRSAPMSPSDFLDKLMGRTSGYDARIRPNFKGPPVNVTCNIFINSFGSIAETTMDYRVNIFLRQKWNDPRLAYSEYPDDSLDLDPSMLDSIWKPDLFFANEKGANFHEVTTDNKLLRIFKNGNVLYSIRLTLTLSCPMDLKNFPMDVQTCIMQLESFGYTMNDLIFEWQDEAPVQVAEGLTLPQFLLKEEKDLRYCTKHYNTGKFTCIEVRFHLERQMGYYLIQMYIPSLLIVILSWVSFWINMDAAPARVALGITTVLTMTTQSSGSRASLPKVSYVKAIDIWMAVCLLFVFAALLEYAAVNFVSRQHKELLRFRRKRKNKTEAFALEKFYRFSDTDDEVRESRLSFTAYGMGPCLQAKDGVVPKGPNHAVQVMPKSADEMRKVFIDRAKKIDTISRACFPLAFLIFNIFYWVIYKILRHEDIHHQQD

[3] = target: T3, A303S mutant rat α2 GlyR (Rattus norvegicus, UniProt P22771, A330S); assay: Whole-cell patch-clamp of IGly in HEK-293 cells expressing A303S mutant α2 GlyRs; format: cell-based; conditions: 10 μM AEA, 5 min sustained, EC2 Gly (20 μM)
T3 sequence (P22771 28-452 A330S): T1 sequence (P22771 28-452) with A303S

[4] = target: T4, G254A mutant human α1 GlyR (Homo sapiens, UniProt P23415, G282A); assay: Whole-cell patch-clamp of IGly in HEK-293 cells expressing G254A mutant α1 GlyRs; format: cell-based; conditions: AEA 5 min sustained incubation
T4 sequence (P23415 29-457 G282A): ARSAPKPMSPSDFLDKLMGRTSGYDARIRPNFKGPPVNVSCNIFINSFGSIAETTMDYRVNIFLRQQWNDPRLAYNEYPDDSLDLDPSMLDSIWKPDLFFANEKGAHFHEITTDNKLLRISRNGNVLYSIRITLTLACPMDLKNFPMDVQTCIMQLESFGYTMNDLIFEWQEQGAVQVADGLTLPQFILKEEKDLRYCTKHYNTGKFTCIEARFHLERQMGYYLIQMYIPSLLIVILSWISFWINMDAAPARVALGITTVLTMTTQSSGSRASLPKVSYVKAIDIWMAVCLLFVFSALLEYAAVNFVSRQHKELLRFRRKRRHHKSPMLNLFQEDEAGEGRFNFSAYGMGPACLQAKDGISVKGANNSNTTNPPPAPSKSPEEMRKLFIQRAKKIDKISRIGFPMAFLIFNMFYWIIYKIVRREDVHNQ

[5] = target: T5, S296A mutant human 5-HT3A receptor (Homo sapiens, UniProt P46098, S319A); format: cell-based; conditions: 0.1 μM AEA, vs wild-type
T5 sequence (P46098 24-478 S319A): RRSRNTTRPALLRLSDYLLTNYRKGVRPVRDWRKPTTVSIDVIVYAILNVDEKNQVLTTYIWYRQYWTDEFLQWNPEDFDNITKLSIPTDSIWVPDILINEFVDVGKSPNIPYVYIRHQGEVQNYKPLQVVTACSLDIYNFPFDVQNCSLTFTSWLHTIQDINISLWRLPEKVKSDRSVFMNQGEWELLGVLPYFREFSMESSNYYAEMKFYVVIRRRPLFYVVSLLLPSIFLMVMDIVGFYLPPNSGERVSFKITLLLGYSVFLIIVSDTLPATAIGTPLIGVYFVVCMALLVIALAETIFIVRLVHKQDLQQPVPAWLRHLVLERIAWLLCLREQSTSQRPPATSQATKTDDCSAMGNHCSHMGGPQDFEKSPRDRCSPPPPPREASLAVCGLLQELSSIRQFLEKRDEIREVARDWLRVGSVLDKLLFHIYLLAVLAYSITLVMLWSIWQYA
How it was run: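 Human 5-HT3A receptors (wild-type or point mutant made by site-directed mutagenesis) transfected into HEK-293 cells. Cells recorded 2 d later, trypsin/EDTA-treated 2 h before, lifted, superfused with HEPES-buffered saline (pH 7.4). Whole-cell, CsCl pipette, −60 mV, 20–22°C. 5-HT 30 μM pulses before, during and after continuous 5 min test compound (0.1 μM) incubation; 5–7 cells, mean ± SE.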

[6] = target: CB1 receptors; conditions: read-out: binding affinity (Ki) for CB1 receptors; ref Pertwee, 2000; cited from earlier work

In the case of `CCCCC/C=C\C/C=C\C/C=C\C/C=C\CCCC(=O)NCCO` [AEA, anandamide], the “average percentage potentiation of IGly” value [1] is reported as 127 ± 37%, the “AEA-induced potentiation of IGly” value [2] is reported as 249 ± 48% and the “AEA-induced potentiation of IGly” value [3] is reported as 580 ± 110%. For the same compound, the “AEA-induced potentiation of IGly” value [4] was 597 ± 77%, the “effect of S296A mutation on AEA-induced inhibition of 5-HT-activated current” value [5] was “did not significantly alter” and the Ki [6] was 61 to 543 nM.
